Holding throughout (type): functional
In assay [1] the test system is Escherichia coli. Briefly: Antibacterial activity against Escherichia coli B-906 at 0.5% after 24 hrs by diffusion technique.
Assay [2] relates to Escherichia coli. Briefly: Antibacterial activity against Escherichia coli B-906 at 0.1% after 24 hrs by diffusion technique.
Assay [3] concerns Staphylococcus aureus. As to the kind of experiment: Antibacterial activity against Staphylococcus aureus 209-P at 0.5% after 24 hrs by diffusion technique.
Assay [4] has as its system Staphylococcus aureus. As to the kind of experiment: Antibacterial activity against Staphylococcus aureus 209-P at 0.1% after 24 hrs by diffusion technique.
The test system of assay [5] is Mycobacterium. Briefly: Antibacterial activity against Mycobacterium luteum b-917 at 0.5% after 24 hrs by diffusion technique.
The test system of assay [6] is Mycobacterium. As to the kind of experiment: Antibacterial activity against Mycobacterium luteum b-917 at 0.1% after 24 hrs by diffusion technique.
Assay [7] relates to Yamadazyma tenuis. Briefly: Antifungal activity against Candida tenuis VKM Y-70 at 0.5% after 48 to 72 hrs by diffusion technique. In a few lines: (§1)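 Fungi. Disk diffusion: 10⁹ spores (cells)/1 mL inoculum. Incubated 48–72 h at 28–30 °C. Zone around disk measured, with a nystatin control disk. Serial dilution: compounds dissolved in DMSO and diluted into wort agar, then inoculated. Incubated at 30 °C for 24–72 h. MIC recorded.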

In assay [8] the test system is Yamadazyma tenuis. Briefly: Antifungal activity against Candida tenuis VKM Y-70 at 0.1% after 48 to 72 hrs by diffusion technique. In a few lines:
as §1

Assay [9] deals with Aspergillus niger. Briefly: Antifungal activity against Aspergillus niger F-1119 at 0.5% after 48 to 72 hrs by diffusion technique. In short, it runs like this: as §1
Assay [10] concerns Aspergillus niger. As to the kind of experiment: Antifungal activity against Aspergillus niger F-1119 at 0.1% after 48 to 72 hrs by diffusion technique. In a few lines: as §1
In assay [11] the test system is Escherichia coli. As to the kind of experiment: Antibacterial activity against Escherichia coli B-906 after 24 to 72 hrs by serial dilution technique.
Assay [12] deals with Staphylococcus aureus. Briefly: Antibacterial activity against Staphylococcus aureus 209-P after 24 to 72 hrs by serial dilution technique.
For assay [13], the system named is Mycobacterium. As to the kind of experiment: Antibacterial activity against Mycobacterium luteum b-917 after 24 to 72 hrs by serial dilution technique.
Assay [14] relates to Yamadazyma tenuis. As to the kind of experiment: Antifungal activity against Candida tenuis VKM Y-70 after 24 to 72 hrs by serial dilution technique. In short, it runs like this:
as §1

Assay [15] deals with Aspergillus niger. As to the kind of experiment: Antifungal activity against Aspergillus niger F-1119 after 24 to 72 hrs by serial dilution technique. In short, it runs like this:
as §1

This note sets out measurements from ChEMBL document CHEMBL1909621, “Synthesis and biological evaluation of novel nitrogen- and sulfur-containing hetero-1,4-naphthoquinones as potent antifungal and antibacterial agents” (2011).

In brackets after ≈: the same amount, converted by molar mass. Activity calls are given as the source filed them. The calls are words filed in the database; no cut-off is given here.

By MIC is commonly meant the lowest concentration found to suppress growth. A low value points to inhibition by little substance. With `O=C1C(Cl)=C(SCc2ccc(Cl)cc2)C(=O)c2ccccc21`, the “diameter of the inhibition zone (DIZ)” value in the assay with Escherichia coli [1] is reported as 0 mm; in the assay on Escherichia coli [2], 0 mm; in the assay on Staphylococcus aureus [3], 7 mm; in the assay with Staphylococcus aureus [4], 0 mm; in the assay with Mycobacterium [5], 0 mm; with Mycobacterium [6], 0 mm. Also, the “diameter of the inhibition zone (DIZ)” value is reported as 14 mm in the assay on Yamadazyma tenuis [7], 10 mm in the assay on Yamadazyma tenuis [8], 7 mm with Aspergillus niger [9] and 0 mm in the assay on Aspergillus niger [10]. Moreover, the inhibition entry in the assay with Escherichia coli [11] and in the assay with Staphylococcus aureus [12] was “inactive” each time. Also, the MIC against Mycobacterium [13] amounted to 500 µg/mL (≈ 1430 µM); in the assay on Yamadazyma tenuis [14], 15.6 µg/mL (≈ 44.7 µM); with Aspergillus niger [15], 15.6 µg/mL (≈ 44.7 µM).
As for `O=C1CCSC2=C(SCCC(=O)OCC3(CO1)COC(=O)CCSC1=C(SCCC(=O)OC3)C(=O)c3ccccc3C1=O)C(=O)c1ccccc1C2=O`, the “diameter of the inhibition zone (DIZ)” value with Escherichia coli [1], in the assay with Escherichia coli [2], with Staphylococcus aureus [3], in the assay with Staphylococcus aureus [4], with Mycobacterium [5] and in the assay with Mycobacterium [6] was 0 mm throughout. Further, the “diameter of the inhibition zone (DIZ)” value in the assay with Yamadazyma tenuis [7], in the assay with Yamadazyma tenuis [8], in the assay with Aspergillus niger [9] and in the assay on Aspergillus niger [10] was 0 mm in each case. In addition, the inhibition result in the assay on Escherichia coli [11], in the assay with Staphylococcus aureus [12], in the assay with Mycobacterium [13] and with Aspergillus niger [15] was “inactive” each time. Also, the MIC with Yamadazyma tenuis [14] stood at 15.6 µg/mL (≈ 19.6 µM).
Consider `O=C1C(SCc2ccc(Cl)cc2)=C(SCc2ccc(Cl)cc2)C(=O)c2ccccc21`, for which the “diameter of the inhibition zone (DIZ)” value with Escherichia coli [1], in the assay with Escherichia coli [2], in the assay on Staphylococcus aureus [3], in the assay with Staphylococcus aureus [4], in the assay on Mycobacterium [5] and in the assay on Mycobacterium [6] was 0 mm each time. Further, the “diameter of the inhibition zone (DIZ)” value in the assay with Yamadazyma tenuis [7] was 7.4 mm; with Yamadazyma tenuis [8], 0 mm; in the assay on Aspergillus niger [9], 0 mm; in the assay with Aspergillus niger [10], 0 mm. Further, the inhibition result in the assay with Escherichia coli [11] and in the assay on Staphylococcus aureus [12] was “inactive” in each case. For the same compound, the MIC in the assay on Mycobacterium [13] amounted to 125 µg/mL (≈ 265 µM); in the assay with Yamadazyma tenuis [14], 15.6 µg/mL (≈ 33.1 µM); in the assay on Aspergillus niger [15] it was 31.2 µg/mL (≈ 66.2 µM).
On to `O=C1C(Cl)=C(SCCCCCCCCCO)C(=O)c2ccccc21`, for which the “diameter of the inhibition zone (DIZ)” value in the assay with Escherichia coli [1], with Escherichia coli [2], with Staphylococcus aureus [3], in the assay with Staphylococcus aureus [4], in the assay on Mycobacterium [5] and with Mycobacterium [6] was 0 mm throughout. Moreover, the “diameter of the inhibition zone (DIZ)” value in the assay with Yamadazyma tenuis [7], with Yamadazyma tenuis [8], in the assay on Aspergillus niger [9] and in the assay on Aspergillus niger [10] was 0 mm throughout. Besides, the inhibition result with Escherichia coli [11], with Staphylococcus aureus [12], in the assay on Mycobacterium [13] and in the assay on Aspergillus niger [15] was “inactive” each time. In addition, in the assay on Yamadazyma tenuis [14], the MIC worked out at 31.2 µg/mL (≈ 85 µM).
For `CCOC1=C(SCc2c(C)cc(C)cc2C)C(=O)c2ccccc2C1=O`, the “diameter of the inhibition zone (DIZ)” value with Escherichia coli [1], with Escherichia coli [2], in the assay with Staphylococcus aureus [3], in the assay with Staphylococcus aureus [4], with Mycobacterium [5] and in the assay on Mycobacterium [6] was 0 mm in each case. In addition, the “diameter of the inhibition zone (DIZ)” value in the assay on Yamadazyma tenuis [7], in the assay with Yamadazyma tenuis [8], in the assay on Aspergillus niger [9] and with Aspergillus niger [10] was 0 mm throughout. Also, the inhibition result in the assay with Escherichia coli [11], with Staphylococcus aureus [12], in the assay on Mycobacterium [13] and in the assay with Aspergillus niger [15] was “inactive” each time. This compound also returned an MIC in the assay with Yamadazyma tenuis [14] of 62.5 µg/mL (≈ 171 µM).
`O=C1C2=C(SCCSCCSC3=C(SCCSCCS2)C(=O)c2ccccc2C3=O)C(=O)c2ccccc21`: the “diameter of the inhibition zone (DIZ)” value in the assay on Escherichia coli [1], in the assay with Escherichia coli [2], in the assay with Staphylococcus aureus [3], in the assay on Staphylococcus aureus [4], in the assay on Mycobacterium [5] and in the assay on Mycobacterium [6] was 0 mm in each case. Further, the “diameter of the inhibition zone (DIZ)” value in the assay with Yamadazyma tenuis [7], in the assay on Yamadazyma tenuis [8], in the assay on Aspergillus niger [9] and with Aspergillus niger [10] was 0 mm throughout. Besides, the inhibition result with Escherichia coli [11], in the assay on Staphylococcus aureus [12], in the assay on Mycobacterium [13] and in the assay with Aspergillus niger [15] was “inactive” each time. The compound also had an MIC against Yamadazyma tenuis [14] of 31.2 µg/mL (≈ 50.6 µM).
As for `O=C1C(SCCCCO)=C(SCCCCO)C(=O)c2ccccc21`, the “diameter of the inhibition zone (DIZ)” value with Escherichia coli [1] is on record as 0 mm; in the assay on Escherichia coli [2] it was 0 mm; in the assay on Staphylococcus aureus [3], 26 mm; in the assay on Staphylococcus aureus [4], 18 mm; in the assay on Mycobacterium [5], 31 mm; with Mycobacterium [6], 22 mm. Also, the “diameter of the inhibition zone (DIZ)” value in the assay on Yamadazyma tenuis [7] is recorded as 8 mm; with Yamadazyma tenuis [8], 0 mm; in the assay with Aspergillus niger [9] it was 6 mm; in the assay on Aspergillus niger [10], 0 mm. Also, the inhibition entry in the assay on Escherichia coli [11] is “inactive”. The MIC was found to be 15.6 µg/mL (≈ 42.6 µM) in the assay on Staphylococcus aureus [12], 15.6 µg/mL (≈ 42.6 µM) against Mycobacterium [13], 7.8 µg/mL (≈ 21.3 µM) against Yamadazyma tenuis [14] and 31.2 µg/mL (≈ 85.1 µM) against Aspergillus niger [15].
`O=C1C(Sc2nc3ccc([N+](=O)[O-])cc3s2)=C(Sc2nc3ccc([N+](=O)[O-])cc3s2)C(=O)c2ccccc21`: the “diameter of the inhibition zone (DIZ)” value with Escherichia coli [1] turned out to be 0 mm; in the assay with Escherichia coli [2], 0 mm; in the assay on Staphylococcus aureus [3], 8 mm; in the assay on Staphylococcus aureus [4], 0 mm; in the assay on Mycobacterium [5], 11.7 mm; in the assay with Mycobacterium [6], 0 mm. The “diameter of the inhibition zone (DIZ)” value in the assay on Yamadazyma tenuis [7] is recorded as 24 mm; with Yamadazyma tenuis [8] it was 15 mm; in the assay with Aspergillus niger [9] it was 15 mm; in the assay on Aspergillus niger [10], 8 mm. Moreover, the inhibition entry in the assay with Escherichia coli [11] and with Staphylococcus aureus [12] was “inactive” in each case. Besides, the values for the MIC in the assay with Mycobacterium [13], against Yamadazyma tenuis [14] and with Aspergillus niger [15] were 125 µg/mL (≈ 216 µM), 15.6 µg/mL (≈ 27 µM) and 31.2 µg/mL (≈ 53.9 µM), respectively.
With `CCOC1=C(SCCCCO)C(=O)c2ccccc2C1=O`, the “diameter of the inhibition zone (DIZ)” value in the assay on Escherichia coli [1] is 0 mm; in the assay with Escherichia coli [2], 0 mm; in the assay with Staphylococcus aureus [3] it was 19.4 mm; with Staphylococcus aureus [4] it was 12 mm; in the assay on Mycobacterium [5] it was 25.4 mm; in the assay with Mycobacterium [6] it was 14.7 mm. The “diameter of the inhibition zone (DIZ)” value is reported as 14.7 mm in the assay on Yamadazyma tenuis [7], 8.4 mm in the assay on Yamadazyma tenuis [8], 10 mm with Aspergillus niger [9] and 0 mm in the assay with Aspergillus niger [10]. For the same compound, the inhibition result with Escherichia coli [11] was “inactive”. Further, the MIC in the assay with Staphylococcus aureus [12] was 250 µg/mL (≈ 816 µM); with Mycobacterium [13], 31.2 µg/mL (≈ 102 µM); against Yamadazyma tenuis [14] it was 15.6 µg/mL (≈ 50.9 µM); with Aspergillus niger [15], 31.2 µg/mL (≈ 102 µM).
